The source made the active and inactive calls.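 How the source made its calls: active means compounds whose fitted curve reaches a 35% growth drop at up to twice the top tested dose; inconclusive means flat curve with a 30 to 70% growth drop, or poor fit; inactive means opposite effect, flat curve, or crossing beyond the limit.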

The text below walks through data of PubChem BioAssay AID624072 (Broad Institute, 2012).

System in the first test: not listed separately
The test can be described thus: iron-limited growth inhibition, mexAB-oprM mutant – whole organism, PAK mexAB-OprM mutant, OD600, EDDHA, dry powder, set 3, dose response (AID 624072). Conditions: P. aeruginosa PAK mexAB-oprM, EDDHA, OD600 growth, 28 h; at 100 µM (top of the series). In short, it runs like this: (§1)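 Test system – Pseudomonas aeruginosa PAK efflux pump deletion mutant ΔmexAB-oprM · Dosing – 100 µM to 15 nM final · Timing – 28 h at 30 °C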
On to `COCCNC(C#N)c1ccc(Cl)cc1` (stereo not given), for which the activity change, negative = growth inhibition is -9.68% (inactive).

In another test the test system is P. aeruginosa PAK mexAB-oprM, EDDHA, OD600 growth, 28 h. The test is described as above.
Conditions: not given
The gist of the method:
as §1
Turning to `N#CC(c1cccc(C(F)(F)F)n1)c1ccc(Cl)cc1F` (stereo not given), the AC35 was 4.24 µM.

With `CCCCC(c1ccc(Cl)cc1)c1nn[nH]n1` (stereo not given), the AC35 was 97.2 µM.

In the case of `N#CC(c1ccc(Cl)cc1)c1cccc(Cl)n1` (stereo not given), the AC35 is 5.35 µM.

As for `N#CC(c1ccc(Cl)cc1)c1cccc(C(F)(F)F)n1` (stereo not given), the AC35 is 3.92 µM.

Take `N#CC(c1ccc(Cl)cc1)c1ccc(Cl)cn1` (stereo not given): the AC35 is 9.77 µM.

Consider `N#CC(c1ccc(Cl)cc1)c1ncccc1Cl` (stereo not given), for which the AC35 was 6.94 µM.

Consider `N#CC(c1ccc(F)cc1)c1cccc(C(F)(F)F)n1` (stereo not given), for which the AC35 is 3 µM.

Turning to `COCCC(C#N)c1ccc(F)cc1` (stereo not given), the AC35 was 98.3 µM.

As for `N#CC(c1cccc(Cl)n1)c1ccc(Cl)cc1F` (stereo not given), the AC35 is 6.02 µM.
